hERG rescue: hERG (human) protection from proarrhythmic block | Q12809 | CHO-hERG, FluxOR thallium flux, dofetilide IC70 present | activation (rescue from dofetilide block), less the hit threshold, % at 10 µM | 310,000 tested, 0.51% active;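 active = activation above the mean of controls blocked by dofetilide plus 5 SD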;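 note: thallium influx through hERG after potassium depolarization seen as dye fluorescence rise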
KCNK3 inh: human KCNK3 channel inhibition, primary screen. CHO-KCNK3 thallium flux, FluxOR fluorescence; hits give low values. B-score at 10 µM. 340,000 tested, 0.84% active. AID 602410;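 active = B-score under library mean minus 4 SD, starting fluorescence ratio at most library mean plus 5 SD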;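 note: more negative B-score means stronger inhibition of thallium flux through KCNK3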
KCNK9 inh: blocks the human KCNK9 two-pore domain potassium channel | HEK293 KCNK9, FluxOR thallium flux fluorescence; hits give low values | B-score at 10 µM | 310,000 tested, 1.2% active | AID 488922;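 active = ratio B-score over 3 SD below the library mean, with starting fluorescence within 5 SD of its mean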;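 note: negative B-score means less thallium flux so channel inhibition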
KCNQ1 act: human KCNQ1 channel potentiation or activation | 310,000 tested, 0.35% active | B-score at 10 µM | CHO-K1 KCNQ1, thallium flux FluxOR fluorescence; hits give high values | P51787 | AID 2648;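 active = fluorescence ratio B-score, a plate-corrected score, at least three library SD, with initial intensity B-score within 5 SD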
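Assay system: CHO-K1 cells stably expressing KCNQ1; Medium: assay buffer with matched DMSO; Also added: K+/Tl+ depolarizing stimulus; Dosing: single dose; Timing: dye 90 min, compound 20 min, room temperature; Measured by: kinetic FluxOR thallium fluorescence, 10-s 1-Hz baseline, 110-s post-stimulus read; Read-out: peak-minus-minimum fluorescence over initial fluorescence, negative-control normalized, B-scored.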
KCNQ1 block: inhibitors of human KCNQ1 potassium channel; CHO-K1 KCNQ1, FluxOR thallium flux fluorescence; hits give high values; P51787; AID 2642; 310,000 tested, 1.3% active; B-score at 10 µM;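 active = compounds whose thallium flux B-score, printed positive for inhibition, exceeds three library SD while starting fluorescence stays within three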;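 note: channel opened by potassium depolarization with thallium stimulus after 20 min compound exposure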
KCNK9 block conf: human KCNK9 inhibitor confirmation; HEK293 KCNK9 cells, FluxOR thallium flux fluorescence; 4,900 tested, 43% active; AID 492992; inhibition, % at 10 µM; shares compounds with KCNK9 inh;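 active = thallium signal inhibited by more than 5 SD of the compound-free buffer control wells, on both duplicate plates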
Kir21 sel: mouse Kir2.1 off-target activity of KCNK9 modulators; inhibition, % at 10 µM; AID 492993; Kir2.1 cells, FluxOR thallium flux fluorescence; 4,900 tested, 4% active; shares compounds with KCNK9 inh;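 active = thallium signal drop more than 5 SD beyond the mean of the no-compound control wells, seen in both duplicate plates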;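 note: signal is fluorescence rise after thallium addition divided by baseline fluorescence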
KCNK9 uninduced: second counter-screen for KCNK9 modulators: effect in non-induced cells; 4,900 tested, 40% active; non-induced KCNK9-HEK293, FluxOR thallium flux; AID 492997; inhibition, % at 10 µM; shares compounds with KCNK9 inh;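 active = thallium signal drop beyond 5 SD of the untreated control mean, on both duplicate plates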
KCNK3 confirm: confirmation of human KCNK3 two-pore domain potassium channel inhibitors. shares compounds with KCNK3 inh. 2,400 tested, 99% active. AID 651638. CHO-KCNK3 thallium flux, FluxOR fluorescence; 0% buffer, 100% carvedilol maximal block. ratio percent of control, % at 10 µM;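 active = ratio percent of control, averaged over triplicates, above buffer control mean plus 5 SD, cut at about 64% in these data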;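 note: ratio is the fluorescence rise from min to max over baseline after thallium stimulus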
KCNK3 uninduced: KCNK3 inhibitor counter-screen hit in non-induced cells; non-induced KCNK3 parental cells, FluxOR thallium flux; hits give low values; shares compounds with KCNK3 inh; 2,400 tested, 40% active; thallium flux ratio (lower = more inhibition) at 10 µM;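 active = thallium flux ratio, averaged over three wells, more than 5 SD below the buffer control mean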;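 note: host cells are CHO cells without KCNK3 induction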
Hits are given with their value; 0 = inactive; - = no result given. In the library only some 3.1% were active in any assay of this set; here they are far more common.

SMILES | hERG rescue | KCNK3 inh | KCNK9 inh | KCNQ1 act | KCNQ1 block | KCNK9 block conf | Kir21 sel | KCNK9 uninduced | KCNK3 confirm | KCNK3 uninduced
Cc1nc2ccc(S(=O)(=O)Nc3cc(-c4nc5cccnc5s4)ccc3C)cc2s1 | 0 | 0 | 0 | 0 | 0 | - | - | - | - | -
Cc1ccc(-n2ncc3c2CC(C)(C)CC3NC(=O)CCc2c(C)noc2C)cc1 (stereo not drawn) | 0 | 0 | 0 | 0 | 0 | - | - | - | - | -
COc1cccc(CN(C(=O)c2ccccc2Br)C2CCS(=O)(=O)C2)c1 (stereo not drawn) | 0 | 0 | 0 | 0 | 0 | - | - | - | - | -
COc1ccc(Cl)cc1NC(=O)CN(C)Cc1cccs1 | 0 | -12.9 | -20.8 | 0 | 0 | 74.5% | 0 | 49.5% | 108.3 | 0
CC(C)CN(CC(C)C)C(=O)c1cccc(S(=O)(=O)N2CCc3ccccc32)c1 | 0 | -9.7 | -8.8 | 0 | 0 | 40% | 0 | 37% | 111 | 0
Cc1cc(C)c(S(=O)(=O)N2CCCCC2)c(C)c1N(C)S(=O)(=O)c1ccccc1 | 0 | -8.76 | 0 | 0 | 0 | 0 | 0 | 0 | 97.0 | 0.157
CCc1cc2cccc(C)c2nc1SCC(=O)NC1CCCC1 | 0 | -11 | -9 | 0 | 0 | 52% | 0 | 26% | 104 | 0
CCN(CC)S(=O)(=O)c1cccc(C(=O)Nc2ccc3c(c2)OCO3)c1 | 0 | 0 | 0 | 0 | 0 | - | - | - | - | -
Clc1cccc(-c2nnc(SC/C=C/c3ccccc3)n2Cc2ccco2)c1 | 0 | -11.8 | -15 | 0 | 0 | 44.5% | 74.0% | 38.5% | 109.7 | 0.153
CCN(CC)S(=O)(=O)c1ccc(C)c(NC(=S)NC2CCCCC2)c1 | 0 | 0 | 0 | 0 | 0 | 0 | 0 | 0 | - | -
COc1ccccc1N(CC(=O)NCCSCc1cccc(C)c1)S(=O)(=O)c1ccccc1 | 0 | -12.6 | -16.3 | 0 | 9 | 48.0% | 0 | 28.0% | 104.7 | 0
O=c1[nH]c(-c2ccccc2O)nc2c1CCCC2 | 0 | 0 | 0 | 0 | 0 | - | - | - | - | -
CN(c1ccc(C(=O)NCCSCc2ccccc2)cc1)S(=O)(=O)c1ccccc1 | 0 | 0 | 0 | 0 | 0 | 0 | 0 | 0 | - | -
Cc1ccc2nc3sc(C(=O)N4CCCc5ccccc54)c(N)c3cc2c1 | 0 | -9.05 | -11.2 | 0 | 0 | 53.0% | 0 | 51.5% | 135.3 | 0.0833
CCCn1c(=O)c(C(=O)Nc2ccccc2C(=O)OCC)c(O)c2ccccc21 | 0 | -8.9 | -9.2 | 0 | 0 | 54% | 0 | 38% | 92 | 0
CC1CCCC(NC(=O)c2ccc(F)c(S(=O)(=O)N3CCOCC3)c2)C1C (stereo not drawn) | 0 | 0 | 0 | 0 | 0 | - | - | - | - | -
Cc1cccc(C)c1OCC(=O)Nc1oc(-c2ccccc2)c(-c2ccccc2)c1C#N | 0 | 0 | -17 | 0 | 0 | 32% | 0 | 24% | 119 | 0.15
CC(OC(=O)c1ccc(O)cc1)C(=O)Nc1cc(C(F)(F)F)ccc1Cl (stereo not drawn) | 0 | -9.81 | -10.6 | 0 | 6 | 0 | 0 | 48.5% | 138.7 | 0.123
CC(C)=CCOc1ccc2ccc(=O)oc2c1 | 0 | -9.25 | -11.6 | 0 | 0 | 37.0% | 0 | 34.5% | 118.7 | 0
CCC(C)(C)n1nnnc1C(c1ccccc1OC)N1CCN(C(=O)c2ccco2)CC1 (stereo not drawn) | 0 | -13.4 | -14.1 | 0 | 0 | 68.5% | 0 | 36.5% | 105.7 | 0
COc1ccc(Oc2ccc(N/C=C/C(=O)C(C)(C)C)cc2)cc1 | 0 | 0 | 0 | 0 | 0 | 0 | 0 | 0 | - | -
CC(C)CC(c1nnnn1C(C)C)N1CCN(c2cccc(Cl)c2)CC1 (stereo not drawn) | 0 | 0 | -9.9 | 0 | 0 | 44% | 0 | 40% | - | -
CCC1Nc2ncnc(N3CCOCC3)c2N(Cc2ccc(Br)cc2)C1=O (stereo not drawn) | - | 0 | - | - | - | - | - | - | - | -
COc1ccc(C2CC(c3ccccc3)=NN2c2ccc(Cl)c(C(=O)O)c2)cc1 (stereo not drawn) | 0 | 0 | 0 | 0 | 0 | - | - | - | - | -
CC(=O)OCCCN(C)CC/C=C1/c2ccccc2CSc2ccccc21 | 0 | 0 | 0 | 0 | 0 | 0 | 0 | 0 | - | -
SMILES | hERG rescue | KCNK3 inh | KCNK9 inh | KCNQ1 act | KCNQ1 block | KCNK9 block conf | Kir21 sel | KCNK9 uninduced | KCNK3 confirm | KCNK3 uninduced
O=C(c1ccco1)N1CCCC(N2CCN(c3cccc(C(F)(F)F)c3)CC2)C1 (stereo not drawn) | 0 | 0 | 0 | 0 | 0 | 0 | 0 | 0 | - | -
Cc1cc(Br)ccc1NC(=O)CN(C)C(=O)Cn1c(=O)cnc2ccccc21 | 0 | 0 | 0 | 0 | 0 | - | - | - | - | -
Cc1cc(C(=O)Nc2ccccc2C(=O)O)ccc1NC(=O)COc1ccccc1Cl | 0 | 0 | 0 | 0 | 0 | - | - | - | - | -
Cc1nnc(C)n1/N=C/c1c(O)ccc2ccccc12 | 0 | 0 | 0 | 0 | 0 | - | - | - | - | -
COc1cc(NC(=O)c2ccc(S(=O)(=O)N(C)c3ccccc3OC)cc2)cc(OC)c1 | - | 0 | - | - | - | - | - | - | - | -
CCOC(CCn1c(SCc2ccc([N+](=O)[O-])cc2)nc2ccccc2c1=O)OCC | 0 | 0 | -15.2 | 0 | 0 | 74.5% | 0 | 38.0% | 116.7 | 0
O=C(c1ccc(F)cc1)N1CCN(S(=O)(=O)c2ccc(Br)cc2)CC1 | 0 | 0 | 0 | 0 | 0 | - | - | - | - | -
O=C(NNC(=O)c1ccccc1O)c1ccc(Cl)c(S(=O)(=O)N2CCc3ccccc32)c1 | 0 | -14.1 | -9.65 | 0 | 14 | 31.5% | 0 | 0 | 116.3 | 0.14
O=C(NCc1ccccn1)Nc1cccc(F)c1 | 0 | 0 | 0 | 0 | 0 | - | - | - | - | -
C=C1CCN([C@H](C(=O)O)C(C)C)S(=O)(=O)c2ccccc21 | 0 | 0 | 0 | 0 | 0 | - | - | - | - | -
COCC(C)n1c(SCc2ccc(C(=O)OC)cc2)nc2ccccc2c1=O (stereo not drawn) | 0 | -11.6 | -15.7 | 0 | 0 | 61.5% | 0 | 38.5% | 125.0 | 0.142
C/C=C(/C)C(=O)OC1c2c(ccc3ccc(=O)oc23)OC(C)(C)C1OC(=O)/C(C)=C\C (stereo not drawn) | 0 | -9.1 | -13 | 0 | 0 | 59% | 0 | 35% | 126 | 0.14
CN(CC(=O)Nc1c(Cl)cccc1Cl)C(=O)Cn1[nH]c(=O)c2ccccc2c1=O | - | 0 | - | - | - | - | - | - | - | -
CCC(=O)N(CCC(c1ccco1)c1ccccc1OC)Cc1cccs1 (stereo not drawn) | 0 | -8.89 | -11.8 | 0 | 0 | 56.0% | 0 | 34.0% | 130.3 | 0.128
CCCN1CCN(CCCNC(=O)CN2C(=O)c3cccnc3Oc3ccc(C)cc32)CC1 | 0 | 0 | 0 | 0 | 0 | - | - | - | - | -
Cc1ccccc1C(=O)Oc1ccc(Cl)cc1C(=S)N1CCOCC1 | 0 | -9.28 | -11.8 | 0 | 0 | 56.5% | 0 | 31.5% | 114.3 | 0.156
